Measured values as given in ChEMBL document CHEMBL3862007, “Synthesis and antimicrobial activity of small cationic amphipathic aminobenzamide marine natural product mimics and evaluation of relevance against clinical isolates including ESBL-CARBA producing multi-resistant bacteria” (Bioorg Med Chem, 2016).

Experiments:
Staphylococcus aureus [1] = assay: Antibacterial activity against Staphylococcus aureus ATCC 9144 after 48 hrs by microdilution method; type: functional; conditions: ATCC 9144, 48 h
[2] = Antibacterial activity against methicillin-resistant Staphylococcus epidermidis RP62A CCUG 31568 (ATCC 35984) after 48 hrs by microdilution method; type: functional
Method in brief: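 Broth microdilution MIC against the reference-strain panel. Compounds were supplied as HCl salts for aqueous solubility in the test medium. Precipitation in the test buffer is flagged at higher concentrations.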

Bacillus subtilis [3] = assay: Antibacterial activity against Bacillus subtilis 168 ATCC 23857 after 48 hrs by microdilution method; type: functional; conditions: subsp. subtilis str. 168 ATCC 23857, 48 h
[4] = test system: Corynebacterium glutamicum; assay: Antibacterial activity against Corynebacterium glutamicum ATCC 13032 after 48 hrs by microdilution method; type: functional; conditions: ATCC 13032, 48 h
Escherichia coli [5] = assay: Antibacterial activity against Escherichia coli ATCC 25922 after 48 hrs by microdilution method; type: functional; conditions: ATCC 25922, 48 h
Pseudomonas aeruginosa [6] = assay: Antibacterial activity against Pseudomonas aeruginosa PAO1 DSM 19880 (ATCC 15692) after 48 hrs by microdilution method; type: functional
[7] = Hemolytic activity in human RBC after 1 hr; type: ADME, cell-based; conditions: Erythrocyte
[8] = Selectivity index, ratio of hemolytic EC50 for human RBC to MIC for Staphylococcus aureus ATCC 9144
Staphylococcus aureus [9] = assay: Antibacterial activity against Staphylococcus aureus clinical isolate after 24 hrs by microdilution method; type: functional
Enterococcus sp. = assay: Antibacterial activity against Enterococcus sp. clinical isolate after 24 hrs by microdilution method; type: functional
Escherichia coli [10] = assay: Antibacterial activity against Escherichia coli clinical isolate after 24 hrs by microdilution method; type: functional
Pseudomonas aeruginosa [11] = assay: Antibacterial activity against Pseudomonas aeruginosa clinical isolate after 24 hrs by microdilution method; type: functional
Klebsiella pneumoniae = assay: Antibacterial activity against Klebsiella pneumoniae clinical isolate after 24 hrs by microdilution method; type: functional
Bacillus subtilis [12] = assay: Membranolytic activity in Bacillus subtilis 168 ATCC 23857 carrying pCSS962 plasmid measured every second for 30 secs by luciferase reporter assay; type: functional; conditions: subsp. subtilis str. 168 ATCC 23857
Method in brief: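 B. subtilis 168 carrying pCSS962 (luciferase-expressing) was added as a suspension already containing D-luciferin, with luminescence read in real time up to 120 s. Water served as the untreated control. Chlorhexidine was added to all samples at 30 s as a membranolytic control. Fold induction is the peak sample luminescence over the water-control maximum after chlorhexidine, from two independent experiments.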

[13] = Aqueous solubility of the compound; type: physicochemical; conditions: buffer

Row | Compound | MIC (Staphylococcus aureus [1]) [µg/mL] | MIC [2] [µg/mL] | MIC (Bacillus subtilis [3]) [µg/mL] | MIC [4] [µg/mL] | MIC (Escherichia coli [5]) [µg/mL] | MIC (Pseudomonas aeruginosa [6]) [µg/mL] | EC50 [7] [µg/mL] | Selectivity Index [8] | MIC (Staphylococcus aureus [9]) [µg/mL] | MIC (Enterococcus sp.) [µg/mL] | MIC (Escherichia coli [10]) [µg/mL] | MIC (Pseudomonas aeruginosa [11]) [µg/mL] | MIC (Klebsiella pneumoniae) [µg/mL] | Activity (Bacillus subtilis [12]) | solubility [13]
1 | CC(C)(C)c1cc(NC(=O)c2ccc(C(=O)NCCCNC(=N)N)cc2)cc(C(C)(C)C)c1.Cl | 4 | 8 | 4 | 2 | 8 | 8 | 42 | 10.5 | 4 | 8 | 8 | 8 | 16 |  | 
2 | CC(C)(C)c1cc(C(=O)Nc2ccccc2C(=O)NCCN)cc(C(C)(C)C)c1.Cl | 8 | 8 | 4 | 4 | 16 | 64 | 29 | 3.6 | 8 | 8 | 16 | > 64 | 32 |  | 
3 | CC(C)(C)c1cc(C(=O)Nc2cc3ccccc3cc2C(=O)NCCNC(=N)N)cc(C(C)(C)C)c1.Cl | 2 | 2 | 1 | 1 | 16 | 64 | > 16 | > 8 | 4 | 8 | 16 | > 64 | 32 |  | 
4 | CN(C(=O)c1cc(C(C)(C)C)cc(C(C)(C)C)c1)c1ccc(C(=O)NCCNC(=N)N)cc1.Cl | 16 | 16 | 16 | 4 | 128 | 128 | 243 | 15.2 |  |  |  |  |  |  | 
5 | CC(C)(C)c1cc(C(=O)Nc2ccc(C(=O)NCCCNC(=N)N)cc2)cc(C(C)(C)C)c1.Cl | 4 | 4 | 4 | 2 | 8 | 16 | 62 | 15.5 |  |  |  |  |  |  | 
6 | CC(C)(C)c1cc(NC(=O)c2ccc(C(=O)NCCCN)cc2)cc(C(C)(C)C)c1.Cl | 8 | 8 | 8 | 4 | 8 | 16 | 28 | 3.5 |  |  |  |  |  |  | 
7 | CN(C(=O)c1cc(C(C)(C)C)cc(C(C)(C)C)c1)c1ccc(C(=O)NCCN)cc1 |  |  |  |  |  |  |  | 0.3 |  |  |  |  |  |  | 
8 | CC(C)(C)c1cc(C(=O)Nc2ccc(C(=O)NCCNC(=N)N)cc2)cc(C(C)(C)C)c1.Cl | 4 | 4 | 4 | 2 | 8 | 16 | 38 | 9.5 | 4 | 8 | 8 | > 64 | 16 | Dose-dependent effect | 
9 | CC(C)(C)c1cc(C(=O)Nc2cc3ccccc3cc2C(=O)NCCN)cc(C(C)(C)C)c1.Cl | 2 | 8 | 4 | 2 | 8 | > 128 | 23 | 11.5 | 2 | 2 | 8 | > 64 | 64 |  | 
10 | CN(C)CCNC(=O)c1ccc(NC(=O)c2cc(C(C)(C)C)cc(C(C)(C)C)c2)cc1.Cl | 16 | 8 | 8 | 4 | 32 | > 128 | > 16 | > 1 |  |  |  |  |  |  | 
11 | CN(C(=O)c1cc(C(C)(C)C)cc(C(C)(C)C)c1)c1ccc(C(=O)NCCCN)cc1.Cl | > 128 | > 128 | 128 | 64 | > 128 | > 128 | 172 | < 1.3 |  |  |  |  |  |  | 
12 | CC(C)(C)c1cc(C(=O)Nc2cccc(C(=O)NCCCN)c2)cc(C(C)(C)C)c1.Cl | 8 | 8 | 8 | 4 | 16 | 16 | 32 | 4 |  |  |  |  |  |  | 
13 | CC(C)(C)c1cc(C(=O)Nc2cccc(C(=O)NCCCNC(=N)N)c2)cc(C(C)(C)C)c1.Cl | 4 | 8 | 4 | 4 | 8 | 16 | 59 | 14.8 |  |  |  |  |  | Dose-dependent effect | 
14 | CC(C)(C)c1cc(C(=O)Nc2ccc(C(=O)NCCCN)cc2)cc(C(C)(C)C)c1.Cl | 8 | 8 | 4 | 4 | 8 | 32 | 31 | 3.9 |  |  |  |  |  |  | 
15 | CC(C)(C)c1cc(C(=O)Nc2ccccc2C(=O)NCCCN)cc(C(C)(C)C)c1.Cl | 8 | 8 | 4 | 4 | 16 | 32 | 23 | 2.9 |  |  |  |  |  | Dose-dependent effect | 
16 | CC(C)(C)c1cc(NC(=O)c2ccc(C(=O)NCCN)cc2)cc(C(C)(C)C)c1.Cl | 8 | 8 | 4 | 8 | 8 | 16 | 21 | 2.6 |  |  |  |  |  |  | 
17 | CC(C)(C)c1cc(C(=O)Nc2ccc(C(=O)NCCN)cc2)cc(C(C)(C)C)c1.Cl | 8 | 8 | 4 | 4 | 8 | 16 | 28 | 3.5 | 8 | 16 | 8 | 16 | 16 |  | 
18 | CC(C)(C)c1cc(C(=O)Nc2cccc(C(=O)NCCN)c2)cc(C(C)(C)C)c1.Cl | 16 | 8 | 8 | 8 | 16 | 16 | 39 | 2.4 |  |  |  |  |  |  | 
19 | CC(C)(C)c1cc(C(=O)NCc2ccc(C(=O)NCCNC(=N)N)cc2)cc(C(C)(C)C)c1.Cl | 8 | 8 | 8 | 2 | 16 | 16 | 52 | 6.5 |  |  |  |  |  |  | Insoluble
20 | CN(C)CCOC(=O)c1ccc(NC(=O)c2cc(C(C)(C)C)cc(C(C)(C)C)c2)cc1.Cl | 8 | 8 | 4 | 4 | > 128 | > 128 | 28 | 3.5 |  |  |  |  |  |  | 
21 | CC(C)(C)c1cc(C(=O)Nc2ccccc2C(=O)NCCCNC(=N)N)cc(C(C)(C)C)c1.Cl | 4 | 2 | 2 | 1 | 8 | 32 | 39 | 9.8 |  |  |  |  |  |  | 
22 | CC(C)(C)c1cc(NC(=O)c2ccc(C(=O)NCCNC(=N)N)cc2)cc(C(C)(C)C)c1.Cl | 4 | 4 | 4 | 2 | 8 | 16 | 44 | 11 | 4 | 8 | 8 | 8 | 16 |  | 
